# Results: ChEMBL document CHEMBL4373721, “Computer-Aided Design of Mastoparan-like Peptides Enables the Generation of Nontoxic Variants with Extended Antibacterial Properties” (J Med Chem, 2019)
# Activity calls are given as the source filed them. The calls are words filed in the database; no cut-off is given here. Residues, ends and D or L forms follow the SMILES beside them.
# Experiments:
# Acinetobacter baumannii = experiment: Antibacterial activity against Acinetobacter baumannii isolate 003326263 incubated for 18 hrs by spectrophotometry; format: functional; conditions: isolate 003326263, 18 h
# Method in brief: (§1)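 Broth microdilution per CLSI in Mueller-Hinton broth. Three colonies grown overnight in MHB at 37 °C, 200 rpm; final inoculum 2-5 x 10^5 CFU/mL. Peptides tested at 2 to 32 μM, chloramphenicol as positive control at the same concentrations. Incubated 18 h at 37 °C, OD600 read. MIC taken as lowest inhibiting concentration; three independent experiments.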
# Enterobacter cloacae = experiment: Antibacterial activity against Enterobacter cloacae isolate 1383251 incubated for 18 hrs by spectrophotometry; format: functional; conditions: isolate 1383251, 18 h; method in brief: as §1
# Escherichia coli [1] = experiment: Antibacterial activity against Escherichia coli ATCC 25922 incubated for 18 hrs by spectrophotometry; format: functional; conditions: ATCC 25922, 18 h; method in brief: as §1
# Escherichia coli [2] = experiment: Antibacterial activity against KPC+ Escherichia coli isolate 001812446 incubated for 18 hrs by spectrophotometry; format: functional; conditions: isolate 001812446, 18 h; method in brief: as §1
# Escherichia coli [3] = experiment: Antibacterial activity against Escherichia coli BL21 incubated for 18 hrs by spectrophotometry; format: functional; conditions: BL21, 18 h; method in brief: as §1
# Klebsiella pneumoniae [4] = experiment: Antibacterial activity against Klebsiella pneumoniae ATCC 13883 incubated for 18 hrs by spectrophotometry; format: functional; conditions: ATCC 13883, 18 h; method in brief: as §1
# Klebsiella pneumoniae [5] = experiment: Antibacterial activity against KPC+ Klebsiella pneumoniae isolate 001825971 incubated for 18 hrs by spectrophotometry; format: functional; conditions: isolate 001825971, 18 h; method in brief: as §1
# Staphylococcus aureus [6] = experiment: Antibacterial activity against Staphylococcus aureus ATCC 25923 incubated for 18 hrs by spectrophotometry; format: functional; conditions: ATCC 25923, 18 h
# Method in brief: (§2)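 Broth microdilution per CLSI in Mueller-Hinton broth; inocula from three colonies grown overnight at 37 °C, 200 rpm; final 2-5 x 10^5 CFU/mL. Peptides tested at 2 to 32 μM; chloramphenicol at same concentrations as positive control. Plates incubated 37 °C, 18 h; growth read at 600 nm. Three independent experiments.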
# Staphylococcus aureus [7] = experiment: Antibacterial activity against Staphylococcus aureus ATCC 12600 incubated for 18 hrs by spectrophotometry; format: functional; conditions: ATCC 12600, 18 h; method in brief: as §1
# Staphylococcus aureus [8] = experiment: Antibacterial activity against methicillin-resistant Staphylococcus aureus isolate 713623 incubated for 18 hrs by spectrophotometry; format: functional; conditions: isolate 713623, 18 h; method in brief: as §2
# Pseudomonas aeruginosa [9] = experiment: Antibacterial activity against Pseudomonas aeruginosa PA14 incubated for 18 hrs by spectrophotometry; format: functional; conditions: PA14, 18 h; method in brief: as §1
# Pseudomonas aeruginosa [10] = experiment: Antibacterial activity against Pseudomonas aeruginosa PAO1 incubated for 18 hrs by spectrophotometry; format: functional; conditions: PAO1, 18 h; method in brief: as §1
# 3T3-L1 = experiment: Cytotoxicity in mouse 3T3L1 cells assessed as reduction in cell viability incubated for 2 hrs by MTT assay; format: cell-based; conditions: 3T3-L1, 2 h
# Method in brief: (§3)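 Cells grown at 37 °C, 5% CO2, passages 2–10, seeded 5 x 10^3 cells/well, attached 24 h. Media refreshed, then peptides added at final 0.781 to 100 μM. Viability reagent added after 2 h, followed by 4 h further incubation. Supernatant replaced by DMSO, absorbance read at 600 nm. Three independent experiments.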
# HUVEC = experiment: Cytotoxicity in HUVEC assessed as reduction in cell viability incubated for 2 hrs by MTT assay; format: cell-based; conditions: Homo sapiens; method in brief: as §3
# PC-3 = experiment: Cytotoxicity in human PC3 cells assessed as reduction in cell viability incubated for 2 hrs by MTT assay; format: functional, cell-based; conditions: PC-3, 2 h
# MCF7 = experiment: Cytotoxicity in human MCF7 cells assessed as reduction in cell viability incubated for 2 hrs by MTT assay; format: functional, cell-based; conditions: MCF7, 2 h
# HT-29 = experiment: Cytotoxicity in human HT-29 cells assessed as reduction in cell viability incubated for 2 hrs by MTT assay; format: functional, cell-based; conditions: HT-29, 2 h
# [11] = Induction of hemolysis in human RBC at 100 uM incubated for 1 hr relative to control; format: cell-based, Erythrocyte; conditions: red blood cells (RBC), read-out: Activity
# Method in brief: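 Human erythrocytes from healthy volunteers, washed three times in PBS, used as a 0.25% suspension in PBS. Peptides serially diluted, top concentration 100 μM per well. Incubated 1 h at 37 °C, then centrifuged, and supernatant absorbance read at 415 nm. PBS was the negative control and 1% Triton X-100 the 100% lysis control. Three replicates.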
# Pseudomonas aeruginosa [12] = experiment: Antibiofilm activity against 2 day-old preformed Pseudomonas aeruginosa PAO1 assessed as induction of biofilm eradication at 16 uM incubated for 24 hrs by SYTO-9 dye based by confocal microscopy; format: functional, organism-based
# Method in brief: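 Flow-cell biofilms: chambers inoculated with overnight culture diluted to OD600 ~0.5, grown in BM2 with 0.4% glucose. Established biofilms then given continuous flow of peptide at 16 µM in BM2 for 24 h. Stained with SYTO-9 (live) and propidium iodide (dead), imaged by confocal microscopy with 3D reconstruction. Two independent experiments.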
# Pseudomonas aeruginosa [13] = experiment: Antibacterial activity against Pseudomonas aeruginosa PA14 infected in CD-1 IGS mouse model of scarification skin infection assessed as reduction in bacterial counts at 64 uM measured on day 2 post-infection relative to control; format: functional
# Method in brief: (§4)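 Six-week-old female CD-1 IGS mice under isoflurane, back shaved, superficial skin abrasions sparing the dermis. Five minutes later, 5 x 10^7 CFU in 50 μL PBS applied to the wound. Two days later, peptide applied to the same area at 64 µM in 20 µL. Infected skin excised and homogenized for CFU counts two and four days post-infection. Four mice per group, two independent experiments; one-way ANOVA with Dunnett's test.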
# Pseudomonas aeruginosa [14] = experiment: Antibacterial activity against Pseudomonas aeruginosa PA14 infected in CD-1 IGS mouse model of scarification skin infection assessed as reduction in bacterial counts at 64 uM measured on day 4 post-infection relative to control; format: functional; method in brief: as §4
# Pseudomonas aeruginosa [15] = experiment: Antibacterial activity against Pseudomonas aeruginosa PA14 infected in CD-1 IGS mouse model of scarification skin infection assessed as reduction in bacterial counts at 64 uM measured on day 2 to 4 post-infection relative to control; format: functional, organism-based; conditions: TDE = time-dependent effect; method in brief: as §4
# Pseudomonas aeruginosa [16] = experiment: Antibacterial activity against bioluminescent Pseudomonas aeruginosa H1001 incubated for 4 hrs by luminescence based assay; format: functional; conditions: H1001, 4 h
# Method in brief: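 Crude peptides released from cellulose spots, two-fold diluted in BM2 (62 mM potassium phosphate pH 7, 2 mM MgSO4, 10 μM FeSO4, 0.4% glucose). Strain fliC::luxCDABE grown in LB to OD600 0.4, diluted 4:100 into BM2, mixed 1:1 with peptide (128 to 2 μM). Shaken 50 rpm, 4 h, 37 °C. Activity scored as luminescence reduction versus untreated cells.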
SMILES,MIC (Acinetobacter baumannii),MIC (Enterobacter cloacae),MIC (Escherichia coli [1]),MIC (Escherichia coli [2]),MIC (Escherichia coli [3]),MIC (Klebsiella pneumoniae [4]),MIC (Klebsiella pneumoniae [5]),MIC (Staphylococcus aureus [6]),MIC (Staphylococcus aureus [7]),MIC (Staphylococcus aureus [8]),MIC (Pseudomonas aeruginosa [9]),MIC (Pseudomonas aeruginosa [10]),IC50 (3T3-L1),IC50 (HUVEC),IC50 (PC-3),IC50 (MCF7),IC50 (HT-29),"hemolysis at 1 h, 100 µM [11]",fold change (FC) (Pseudomonas aeruginosa [13]),MIC (Pseudomonas aeruginosa [16]),also measured
CC[C@H](C)[C@H](N)C(=O)N[C@@H](CC(N)=O)C(=O)N[C@@H](CC(C)C)C(=O)N[C@@H](CCCCN)C(=O)N[C@@H](C)C(=O)N[C@@H](CC(C)C)C(=O)N[C@@H](C)C(=O)N[C@@H](C)C(=O)N[C@@H](CC(C)C)C(=O)N[C@@H](C)C(=O)N[C@@H](CCCCN)C(=O)N[C@@H](CCCCN)C(=O)N[C@H](C(=O)N[C@@H](CC(C)C)C(=O)O)[C@@H](C)CC,> 32 µM,> 32 µM,32 µM,> 32 µM,2 µM,> 32 µM,> 32 µM,> 32 µM,8 µM,> 32 µM,8 µM,8 µM,12.5 µM,50 µM,12.5 µM,25 µM,25 µM,45%,100,–,Activity (Pseudomonas aeruginosa [12]): inactive; Activity (Pseudomonas aeruginosa [14]): Active; Activity (Pseudomonas aeruginosa [15]): Tde
CC[C@H](C)[C@H](N)C(=O)N[C@@H](CCCCN)C(=O)N[C@@H](CC(C)C)C(=O)N[C@@H](CC(C)C)C(=O)N[C@@H](C)C(=O)N[C@@H](CCCNC(=N)N)C(=O)N[C@H](C(=O)N[C@@H](C)C(=O)N[C@@H](CC(C)C)C(=O)N[C@@H](CCCCN)C(=O)N[C@H](C(=O)N[C@@H](CCCCN)C(=O)N[C@H](C(=O)N[C@@H](CC(C)C)C(=O)O)[C@@H](C)CC)[C@@H](C)CC)[C@@H](C)CC (H-IKLLARIALKIKIL-OH),–,–,–,–,–,–,–,–,–,–,–,–,–,–,–,–,–,–,–,30 µM,–
CC[C@H](C)[C@H](N)C(=O)N[C@@H](CC(N)=O)C(=O)N[C@@H](CCCCN)C(=O)N[C@H](C(=O)N[C@@H](C)C(=O)N[C@@H](CC(C)C)C(=O)N[C@@H](CCCNC(=N)N)C(=O)N[C@H](C(=O)N[C@@H](CC(C)C)C(=O)N[C@@H](C)C(=O)N[C@@H](CCCCN)C(=O)N[C@H](C(=O)N[C@H](C(=O)N[C@@H](CC(C)C)C(=O)O)[C@@H](C)CC)[C@@H](C)CC)[C@@H](C)CC)[C@@H](C)CC (H-INKIALRILAKIIL-OH),–,–,–,–,–,–,–,–,–,–,–,–,–,–,–,–,–,–,–,30 µM,–
CC[C@H](C)[C@H](N)C(=O)N[C@@H](CC(N)=O)C(=O)N[C@@H](CC(C)C)C(=O)N[C@@H](CCCCN)C(=O)N[C@@H](CCCCN)C(=O)N[C@@H](CC(C)C)C(=O)N[C@@H](C)C(=O)N[C@@H](C)C(=O)N[C@@H](CCCNC(=N)N)C(=O)N[C@H](C(=O)N[C@@H](CCCCN)C(=O)N[C@@H](CCCCN)C(=O)N[C@@H](CCCCN)C(=O)N[C@H](C(=O)O)[C@@H](C)CC)[C@@H](C)CC (H-INLKKLAARIKKKI-OH),> 32 µM,> 32 µM,4 µM,8 µM,2 µM,> 32 µM,> 32 µM,8 µM,4 µM,8 µM,4 µM,4 µM,> 100 µM,> 100 µM,> 100 µM,> 100 µM,> 100 µM,8%,100,4 µM,Activity (Pseudomonas aeruginosa [12]): Active; Activity (Pseudomonas aeruginosa [14]): Active; Activity (Pseudomonas aeruginosa [15]): Tde
CC[C@H](C)[C@H](NC(=O)[C@H](CCCCN)NC(=O)[C@H](CCCCN)NC(=O)[C@@H](NC(=O)[C@H](CCCCN)NC(=O)[C@H](C)NC(=O)[C@H](C)NC(=O)[C@H](CC(C)C)NC(=O)[C@H](CCCNC(=N)N)NC(=O)[C@H](CCCCN)NC(=O)[C@H](CC(C)C)NC(=O)[C@@H](NC(=O)[C@@H](N)CCCCN)[C@@H](C)CC)[C@@H](C)CC)C(=O)N[C@@H](CC(C)C)C(=O)O (H-KILKRLAAKIKKIL-OH),> 32 µM,> 32 µM,4 µM,8 µM,2 µM,8 µM,> 32 µM,> 32 µM,4 µM,> 32 µM,4 µM,4 µM,> 100 µM,> 100 µM,> 100 µM,> 100 µM,> 100 µM,3%,100,4 µM,Activity (Pseudomonas aeruginosa [12]): Active; fold change (FC) (Pseudomonas aeruginosa [14]): 1000; Activity (Pseudomonas aeruginosa [15]): Tde
CC[C@H](C)[C@H](NC(=O)[C@H](CCCCN)NC(=O)[C@H](C)NC(=O)[C@H](C)NC(=O)[C@H](CC(C)C)NC(=O)[C@H](CCCNC(=N)N)NC(=O)[C@H](CC(C)C)NC(=O)[C@H](C)NC(=O)[C@H](CC(C)C)NC(=O)[C@H](CCCCN)NC(=O)[C@H](CC(C)C)NC(=O)[C@H](CCCCN)NC(=O)[C@H](CCCCN)NC(=O)[C@H](CCSC)NC(=O)[C@@H]1CCCN1)C(=O)N[C@@H](C)C(=O)N1CCC[C@H]1C(=O)N[C@H](C(=O)N[C@@H](Cc1c[nH]c2ccccc12)C(=O)O)C(C)C (H-PMKKLKLALRLAAKIAPVW-OH),–,–,–,–,–,–,–,–,–,–,–,–,–,–,–,–,–,–,100,–,–
